High-throughput results as filed in PubChem BioAssay.
Only some compounds are listed: those with a hit (about 4.1% of all), similar ones and a draw of the others.
KCNK3 block: human KCNK3 channel inhibition, primary screen. CHO-KCNK3 thallium flux, FluxOR fluorescence; hits give low values. B-score at 10 µM. hit rate 0.84% among 340,000;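 active = B-score under library mean minus 4 SD, starting fluorescence ratio at most library mean plus 5 SD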;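 also: more negative B-score means stronger inhibition of thallium flux through KCNK3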
Target sequence (O14649 whole entry, looked up): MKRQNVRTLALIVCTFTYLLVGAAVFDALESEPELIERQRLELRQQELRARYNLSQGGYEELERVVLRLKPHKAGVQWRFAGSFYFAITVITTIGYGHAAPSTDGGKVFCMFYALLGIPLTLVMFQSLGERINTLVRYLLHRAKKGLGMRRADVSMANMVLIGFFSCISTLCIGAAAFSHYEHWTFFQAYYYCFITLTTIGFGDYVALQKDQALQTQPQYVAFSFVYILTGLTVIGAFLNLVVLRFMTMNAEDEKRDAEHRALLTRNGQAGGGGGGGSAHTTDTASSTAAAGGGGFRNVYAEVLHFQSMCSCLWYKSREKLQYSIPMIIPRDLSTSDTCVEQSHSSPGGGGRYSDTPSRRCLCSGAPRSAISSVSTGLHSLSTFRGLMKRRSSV
KCNK9 inh: inhibitors of human KCNK9 two-pore domain potassium channel | Q9NPC2 | HEK293 KCNK9, FluxOR thallium flux fluorescence; hits give low values | B-score at 10 µM | hit rate 1.2% among 310,000 | AID 488922;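 active = ratio B-score over 3 SD below the library mean, with starting fluorescence within 5 SD of its mean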;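 also: negative B-score means less thallium flux so channel inhibition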
KCNQ1 pot: potentiates or activates the human KCNQ1 potassium channel; B-score at 10 µM; CHO-K1 KCNQ1, thallium flux FluxOR fluorescence; hits give high values; hit rate 0.35% among 310,000;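 active = fluorescence ratio B-score, a plate-corrected score, at least three library SD, with initial intensity B-score within 5 SD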
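Doses: Single concentration per compound, DMSO matched to controls | Test system: KCNQ1-transfected CHO-K1 cells | Timing: 90 min dye loading and 20 min compound exposure, both at room temperature | Measured by: Kinetic FluxOR thallium fluorescence, 10-s 1-Hz baseline, 110-s post-stimulus read | Medium: Assay buffer with matched DMSO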
hERG protect: shields human hERG channel from block by proarrhythmic agents; hit rate 0.51% among 310,000; Q12809; AID 1511; CHO-hERG, FluxOR thallium flux, dofetilide IC70 present; activation (rescue from dofetilide block), less the hit threshold, % at 10 µM;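 active = activation above the mean of controls blocked by dofetilide plus 5 SD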;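 also: thallium influx through hERG after potassium depolarization seen as dye fluorescence rise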
KCNQ1 block: inhibitors of human KCNQ1 potassium channel | P51787 | CHO-K1 KCNQ1, FluxOR thallium flux fluorescence; hits give high values | B-score at 10 µM | hit rate 1.3% among 310,000;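 active = compounds whose thallium flux B-score, printed positive for inhibition, exceeds three library SD while starting fluorescence stays within three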;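 also: channel opened by potassium depolarization with thallium stimulus after 20 min compound exposure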
Cl transport mod: KCC2 (human) Cl- transport modulation; B-score of Tl+ flux slope (higher = more flux/activation; lower = inhibition) at 10 µM; hit rate 2.2% among 190,000; AID 1456; KCC2 cells, thallium flux FluoZin-2 fluorescence; Q9H2X9;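 active = thallium flux slope and its plate-corrected score both differing from the plate sample mean at a set confidence after two filtering rounds, in either direction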;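 also: slope of fluorescence scaled to starting intensity during 10 to 20 s after thallium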
KCC2 sec1: KCC2 (human) modulation, secondary assay | shares compounds with Cl transport mod | hit rate 15% among 3,700 | AID 1713 | HEK293-KCC2, thallium flux, FluoZin2 fluorescence; hits give high values | normalised thallium flux (F/F0 slope) at 10 µM;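 active = thallium flux slope above the same plate's solvent-only control mean plus 3 SD; inconclusive = the two replicate wells disagree; inactive = no significant difference from solvent-only control wells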
KCC2 bumet counter: thallium flux persisting under bumetanide in KCC2 cells, counter-screen secondary assay; shares compounds with Cl transport mod; HEK293-KCC2 + bumetanide/ouabain, thallium flux FluoZin2; hits give high values; normalized thallium flux at 10 µM; hit rate 49% among 3,700; AID 1714;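 active = thallium entry rate above the same plate's blocked-transporter control wells by more than 3 SD; inconclusive = the two repeat wells disagree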;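 also: raw slope of fluorescence over initial fluorescence between 10 and 20 s after thallium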
KCC2 secondary2: confirmation of human KCC2 transport modulators | shares compounds with Cl transport mod | HEK293-KCC2, thallium flux FluoZin2 fluorescence; actives lie on both sides; F/F0 rise rate, 10–20 s post-thallium | normalized thallium flux at 10 µM | hit rate 23% among 3,700 | AID 1715;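 active = thallium flux slope more than 3 SD above or below the plate's solvent-only control mean, mostly below; inconclusive = the two repeat wells disagreed; inactive = no significant shift from solvent-only controls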;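 also: raw slope with 0.1% DMSO as baseline and bumetanide as block control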
HEK counter1: acts in parental HEK cells, KCC2 counter-screen; HEK293 parental cells, thallium flux FluoZin2, ouabain; baseline-ratio fluorescence slope, 10–20 s after thallium; hit rate 46% among 3,700; thallium flux rate (normalised fluorescence) at 10 µM; shares compounds with Cl transport mod;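 active = thallium flux rate significantly above the same plate's solvent-only control wells, beyond their mean plus 3 SD; inconclusive = the two replicate wells gave conflicting results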
KCC2 retest ouab: modulates human KCC2 on retest with ouabain | shares compounds with Cl transport mod | HEK293-KCC2, thallium flux FluoZin2 fluorescence; bidirectional: low = inhibitor, high = activator | raw Tl+ flux slope (below DMSO = inhibition, above = activation) at 10 µM | hit rate 48% among 3,700 | AID 1717;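 active = thallium flux slope beyond 3 SD from same-plate DMSO control mean in most replicates, usually higher, sometimes lower; inconclusive = repeat tests gave conflicting results; inactive = no significant difference from controls in most replicates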;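 also: slope of initial-normalized fluorescence between seconds 10 and 20 after thallium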
HEK counter2: acts in parental HEK cells, second KCC2 counter-screen; shares compounds with Cl transport mod; HEK293 parental, thallium flux FluoZin-2 fluorescence slope; hit rate 33% among 3,700; thallium flux slope at 10 µM;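 active = thallium flux slope above the same plate's solvent-control mean plus 3 SD in both duplicate wells; inconclusive = duplicate wells that disagreed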;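 also: run without ouabain in cells lacking the KCC2 cotransporter; slope of fluorescence scaled to its starting value between 10 and 20 s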
Numbers without * were called inactive; i = inactive; ? = inconclusive; / = no result shown.

SMILES | KCNK3 block | KCNK9 inh | KCNQ1 pot | hERG protect | KCNQ1 block | Cl transport mod | KCC2 sec1 | KCC2 bumet counter | KCC2 secondary2 | HEK counter1 | KCC2 retest ouab | HEK counter2
O=C(Oc1ccc2ccccc2c1Cl)N1CCCC1 | i | i | i | -10.4 | i | / | 0.00622 | 0.00527 | 0.0289 | 0.00628 | 0.0147* | 0.00937
O=C1CC(c2nc3ccccc3[nH]2)CN1Cc1ccccc1 (stereo not drawn) | i | i | i | -8.5 | i | -3.43* | 0.0117* | ? | 0.0303 | 0.00815 | 0.0209 | 0.0106
O=c1cc(CN2CCc3ccccc32)c2ccc(O)cc2o1 | i | i | i | -6.3 | i | / | 0.00893 | 0.00617 | 0.0381 | 0.00351 | 0.0176* | 0.0101
CCOC(=O)C1=NN(C(=O)COc2ccccc2)C(O)(c2ccc(Cl)cc2)C1 (stereo not drawn) | i | i | i | -11.3 | i | 6.71* | 0.012* | 0.0291* | 0.0296 | 0.0135* | 0.0257 | ?
COc1ccc(-c2oc(NC(=O)CCl)c(C#N)c2-c2ccc(OC)cc2)cc1 | i | i | i | -3.4 | i | / | / | / | / | / | / | /
O=c1oc2ccccc2c(NCc2cccc(F)c2)c1[N+](=O)[O-] | i | i | i | -7.8 | i | / | 0.00742 | 0.00568 | 0.0299 | 0.0066 | 0.0219* | 0.0104
CCn1c(CCNC(=O)c2cccs2)nnc1SCC(=O)Nc1nc(-c2ccccc2)cs1 | i | i | i | -25.7 | i | -3.22* | 0.00852 | 0.00462 | ? | 0.00665 | 0.0137* | 0.0103
O=C1C=C(c2cc(C(F)(F)F)cc(C(F)(F)F)c2)C[C@@H](c2ccc(Cl)cc2)C1 | i | / | / | / | / | / | / | / | / | / | / | /
COc1ccc(OC)c(CN2CCN(C(=O)c3ccc(NS(=O)(=O)c4cccc([N+](=O)[O-])c4)cc3)CC2)c1 | i | i | i | -13.7 | i | / | / | / | / | / | / | /
O=C(c1ccc(COc2ccccc2Br)o1)N1CCN(c2ccccn2)CC1 | i | i | i | -11.5 | i | -6.49* | ? | ? | 0.032 | 0.00576* | 0.0128* | 0.0115
Cc1ccc2c(c1)N(C(=O)CCC(=O)NCCCN1CCN(C)CC1)CC(C)O2 (stereo not drawn) | i | i | i | -5.4 | i | / | / | / | / | / | / | /
COc1ccc(C(=O)NC(=S)N2CCCc3ccccc32)cc1OC | i | i | i | 2.0 | i | 5.27* | 0.0107 | 0.0231* | 0.0329 | 0.0124* | ? | 0.0121*
NC(=S)N=Nc1c(O)n(CCCl)c2ccc(Br)cc12 | i | i | i | -11.5 | i | 28.7* | 0.0165* | 0.0693* | 0.0378 | 0.0301* | 0.0418* | 0.0147*
O=C(O)Cc1cccc(=O)c(O)c1C(=O)O | i | / | / | / | / | / | / | / | / | / | / | /
